pIC50: −log10 of the molar value.

For this assay, the target named is 4-hydroxyphenylpyruvate dioxygenase (Sus scrofa, UniProt Q02110). Put plainly: Inhibition of pig liver 4-Hydroxyphenylpyruvate dioxygenase (4-HPPD) enzyme. Put shortly: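 Spectrophotometric enol borate assay. Mixture: potassium phosphate/borate buffer (0.42 M H₃BO₃ brought to pH 6.2 with 0.17 M Na₃PO₄), 4-hydroxyphenylpyruvic acid (1.8 mM stock), reduced dichlorophenolindophenol with glutathione, and phenylpyruvate tautomerase. Equilibrated about 15 min at 308 nm, then enzyme added with varying inhibitor concentrations. Absorbance decrease at 308 nm followed for 15 min. IC50 from fit to v_i = v₀/(1+[I]/IC50).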
Chain of 4-hydroxyphenylpyruvate dioxygenase (Q02110 whole entry): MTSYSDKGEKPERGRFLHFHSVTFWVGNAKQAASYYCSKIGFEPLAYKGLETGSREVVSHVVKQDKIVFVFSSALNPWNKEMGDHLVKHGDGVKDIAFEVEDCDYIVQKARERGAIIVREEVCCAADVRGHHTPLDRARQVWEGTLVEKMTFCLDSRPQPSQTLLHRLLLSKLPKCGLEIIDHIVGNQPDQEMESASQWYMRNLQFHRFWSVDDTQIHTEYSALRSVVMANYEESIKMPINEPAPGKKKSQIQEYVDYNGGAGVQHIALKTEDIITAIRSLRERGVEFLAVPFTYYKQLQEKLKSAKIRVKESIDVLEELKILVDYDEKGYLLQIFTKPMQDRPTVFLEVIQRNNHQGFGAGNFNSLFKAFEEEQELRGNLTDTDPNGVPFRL
By pIC50 is commonly meant −log10 of the IC50, conventionally taken in molar units. A lower pIC50 goes with a large IC50. With `O=C1CCCC(=O)C1=C(O)c1ccccc1[N+](=O)[O-]`, the pIC50 was 6.80.

On to `O=C1CCCC/C1=C(/O)c1ccccc1[N+](=O)[O-]`, for which the pIC50 was 6.15.

`COC1=C(C(=O)c2ccccc2[N+](=O)[O-])C(=O)CCC1` had a negative logarithm of the IC50 (pIC50) of 4.28.

`O=C1CCCC(Cl)=C1C(=O)c1ccccc1[N+](=O)[O-]` had a pIC50 of 4.19.

`O=C1CCCC(=O)N1Cc1ccccc1[N+](=O)[O-]` gave a pIC50 of 3.60.

In turn, `O=C1CCCC(=O)C1=C(NO)c1ccccc1[N+](=O)[O-]` had a pIC50 of 4.30.

`O=C1CCCC(O)=C1Cc1ccccc1[N+](=O)[O-]` had a pIC50 of 3.90.

For the compound `O=C1CCCC(=O)N1C(=O)c1ccccc1[N+](=O)[O-]`, the pIC50 was 4.22.

As to `O=C1CCC=C(Cl)/C1=C(/O)c1ccccc1[N+](=O)[O-]`, the pIC50 is 6.28.

The values above are taken from ChEMBL document CHEMBL1135420, “Mode of action of 4-hydroxyphenylpyruvate dioxygenase inhibition by triketone-type inhibitors” (J Med Chem, 2002).
